Reference: ChEMBL document CHEMBL1154647, “Synthesis, spectral characterization and biological evaluation of phosphorylated derivatives of galanthamine” (Eur J Med Chem, 2010)
≈ marks a conversion by molar mass, not a printed value.

Legend:
Staphylococcus aureus [1] = assay: Antibacterial activity against Staphylococcus aureus after 18 hrs; type: functional
Staphylococcus aureus [2] = assay: Antibacterial activity against Staphylococcus aureus at 2 mg/mL after 18 hrs by disc diffusion assay; type: functional; conditions: read-out: IZ
Outline: (§1)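 Bacteria were grown in nutrient broth at 37 °C for 18 h on a rotary shaker at 150 rpm. Compounds were dissolved in DMF. Nutrient agar plates were dried at 35–36 °C for about 30 min, and test strains were spread on the surface. Discs were applied, and plates were inverted and incubated at 37 °C. A DMF blank was run.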

Bacillus subtilis [3] = assay: Antibacterial activity against Bacillus subtilis at 2 mg/mL after 18 hrs by disc diffusion assay; type: functional; conditions: read-out: IZ; outline: as §1
Brain [4] = assay: Antioxidant activity in Wistar rat brain assessed as glutathione content; type: functional
Outline: (§2)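 Wistar rat brain was homogenised 1:40 (w/v) in 0.1 M phosphate buffer, pH 7.4, with 1 mM EDTA. Total glutathione (GSH + GSSG) and reduced GSH were assayed spectrophotometrically from optical density, using net rate against a standard-curve slope and intercept, times a dilution factor. Homogenate protein was measured by the Lowry method.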

Staphylococcus aureus [5] = assay: Antibacterial activity against Staphylococcus aureus at 1 mg/mL after 18 hrs by disc diffusion assay; type: functional; conditions: read-out: IZ; outline: as §1
Klebsiella pneumoniae [6] = assay: Antibacterial activity against Klebsiella pneumoniae after 18 hrs; type: functional
Klebsiella pneumoniae [7] = assay: Antibacterial activity against Klebsiella pneumoniae at 2 mg/mL after 18 hrs by disc diffusion assay; type: functional; conditions: read-out: IZ; outline: as §1
Brain [8] = assay: Antioxidant activity in Wistar rat brain assessed as catalase content; type: functional
Bacillus subtilis [9] = assay: Antibacterial activity against Bacillus subtilis after 18 hrs; type: functional
Brain [10] = assay: Antioxidant activity in Wistar rat brain assessed as reduction in glutathione content; type: functional, tissue-based; outline: as §2
Escherichia coli [11] = assay: Antibacterial activity against Escherichia coli after 18 hrs; type: functional
Brain [12] = assay: Antioxidant activity in Wistar rat brain assessed as inhibition of lipid peroxidation; type: functional, tissue-based
[13] = Inhibition of superoxide dismutase in Wistar rat brain; type: tissue-based
Bacillus subtilis [14] = assay: Antibacterial activity against Bacillus subtilis at 1 mg/mL after 18 hrs by disc diffusion assay; type: functional; conditions: read-out: IZ; outline: as §1
Escherichia coli [15] = assay: Antibacterial activity against Escherichia coli at 1 mg/mL after 18 hrs by disc diffusion assay; type: functional; conditions: read-out: IZ; outline: as §1
Escherichia coli [16] = assay: Antibacterial activity against Escherichia coli at 2 mg/mL after 18 hrs by disc diffusion assay; type: functional; conditions: read-out: IZ; outline: as §1
Catalase = molecular target: T1, Catalase (Rattus norvegicus, UniProt P04762); assay: Inhibition of catalase in Wistar rat brain
T1 sequence (P04762 whole entry): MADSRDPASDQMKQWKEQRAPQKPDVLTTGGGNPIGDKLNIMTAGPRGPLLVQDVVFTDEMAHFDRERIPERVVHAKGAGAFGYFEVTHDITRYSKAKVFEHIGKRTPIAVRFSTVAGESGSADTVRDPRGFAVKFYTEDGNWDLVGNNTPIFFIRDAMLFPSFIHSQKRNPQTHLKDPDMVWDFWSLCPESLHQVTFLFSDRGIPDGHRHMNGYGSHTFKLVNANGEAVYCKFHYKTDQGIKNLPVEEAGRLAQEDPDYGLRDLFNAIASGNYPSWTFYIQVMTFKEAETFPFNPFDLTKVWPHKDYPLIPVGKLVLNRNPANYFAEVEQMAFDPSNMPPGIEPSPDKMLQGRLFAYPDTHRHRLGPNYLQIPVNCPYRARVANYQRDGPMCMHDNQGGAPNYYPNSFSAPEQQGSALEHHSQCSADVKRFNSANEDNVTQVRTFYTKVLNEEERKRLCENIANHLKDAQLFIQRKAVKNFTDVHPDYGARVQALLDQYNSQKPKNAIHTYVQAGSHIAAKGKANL

Klebsiella pneumoniae [17] = assay: Antibacterial activity against Klebsiella pneumoniae at 1 mg/mL after 18 hrs by disc diffusion assay; type: functional; conditions: read-out: IZ; outline: as §1
Brain [18] = assay: Antioxidant activity in Wistar rat brain assessed as superoxide dismutase content; type: functional
Brain [19] = assay: Antioxidant activity in Wistar rat brain assessed as lipid peroxidation; type: functional, tissue-based

SMILES | MIC (Staphylococcus aureus [1]) [µg/mL] | zone of inhibition at 2000 µg/mL (Staphylococcus aureus [2]) [mm] | zone of inhibition at 2000 µg/mL (Bacillus subtilis [3]) [mm] | Activity (Brain [4]) [µg/mL] | zone of inhibition at 1000 µg/mL (Staphylococcus aureus [5]) [mm] | MIC (Klebsiella pneumoniae [6]) [µg/mL] | zone of inhibition at 2000 µg/mL (Klebsiella pneumoniae [7]) [mm] | Activity (Brain [8]) [µg/mL] | MIC (Bacillus subtilis [9]) [µg/mL] | EC50 (Brain [10]) [µg/mL] | MIC (Escherichia coli [11]) [µg/mL] | EC50 (Brain [12]) [µg/mL] | EC50 [13] [µg/mL] | zone of inhibition at 1000 µg/mL (Bacillus subtilis [14]) [mm] | zone of inhibition at 1000 µg/mL (Escherichia coli [15]) [mm] | zone of inhibition at 2000 µg/mL (Escherichia coli [16]) [mm] | EC50 (Catalase) [µg/mL] | zone of inhibition at 1000 µg/mL (Klebsiella pneumoniae [17]) [mm] | Activity (Brain [18]) [µg/mL] | Activity (Brain [19]) [µg/mL]
COc1ccc2c3c1O[C@H]1C[C@@H](OP(=O)(SCCO)N(CCCl)CCCl)C=C[C@@]31CCN(C)C2 (stereo not given in full) | 0.21 (≈ 0.381 µM) | 3.09 | 3.01 | 4.92 | 1.53 | 0.59 (≈ 1.07 µM) | 6.46 | 285.32 | 0.13 (≈ 0.236 µM) | 1.11 (≈ 2.01 µM) | 0.26 (≈ 0.471 µM) | 1.33 (≈ 2.41 µM) | 1.62 (≈ 2.94 µM) | 1.72 | 1.14 | 2.21 | 1.67 (≈ 3.03 µM) | 2.08 | 29.55 | 71.2
COc1ccc2c3c1O[C@H]1C[C@@H](OP(=O)(NCCN)Oc4ccc([N+](=O)[O-])cc4)C=C[C@@]31CCN(C)C2 (stereo not given in full) | 0.75 (≈ 1.41 µM) | 5.09 | 4.91 | 5.06 | 1.84 | 0.38 (≈ 0.716 µM) | 6.11 | 295.92 | 0.15 (≈ 0.283 µM) | 1.89 (≈ 3.56 µM) | 0.62 (≈ 1.17 µM) | 1.99 (≈ 3.75 µM) | 1.91 (≈ 3.6 µM) | 1.93 | 1.02 | 3.73 | 1.81 (≈ 3.41 µM) | 2.78 | 29.73 | 75.9
